ChEMBL document CHEMBL1132114, “Chemical syntheses and biological studies on dimeric chimeras of oxytocin and the V(2)-antagonist, d(CH(2))(5)[D-Ile(2), Ile(4)]arginine vasopressin” (J Med Chem, 1999)

Columns and labels:
Rattus norvegicus [1] = assay: Excreted total Na+ in 0% water loaded rats after administration of the compound; format: functional
In short: (§1)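 Conscious male Wistar rats fasted 16 h, given either no water load or tap water at 4% of body weight by stomach catheter; compound given subcutaneously at 50 nmol/kg right after loading. Rats kept in individual metabolic cages, urine collected over 5 h; total Na+ and K+ measured by flame spectrophotometry. Groups of 4–5 rats, 2–3 independent days; mean ± SEM.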

Rattus norvegicus [2] = organism: Rattus norvegicus; assay: diuresis half-time in 4% water loaded rats; format: functional, organism-based
In short: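 After a 16-h fast, conscious male Wistar rats received tap water at 4% of body weight by stomach catheter, then compound subcutaneously at 50 nmol/kg. Urine output followed every 15 min for 5 h in metabolic cages. Half-time taken as the time at which half the water load was excreted. Mean ± SEM.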

Rattus norvegicus [3] = assay: In vivo antidiuretic in conscious rats; format: functional, Urine
In short: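 Modified Burn test in conscious male Wistar rats fasted 16 h and loaded orally by catheter with tap water (4% of body weight). Compounds or saline injected subcutaneously at 1–100 nmol/kg. Urine collected over 5 h in metabolic cages. Groups of 4–5 rats; each dose run in 2–3 independent experiments.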

Rattus norvegicus [4] = assay: In vivo antidiuretic in anesth rats; format: functional, Urine
Rattus norvegicus [5] = assay: Excreted total Na+ in 4% water loaded rats after administration of the compound; format: functional; in short: as §1
Rattus norvegicus [6] = assay: Volume of excreted urine in 5 hr after administration in 0% water loaded rats; format: functional
In short: (§2)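 Fasted (16 h) conscious male Wistar rats, without water load or loaded by stomach catheter with tap water at 4% of body weight, then dosed subcutaneously at 50 nmol/kg (saline control). Urine collected in individual metabolic cages and total volume recorded over 5 h. Groups of 4–5 rats, 2–3 independent days; mean ± SEM.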

Rattus norvegicus [7] = organism: Rattus norvegicus; assay: In vitro uterotonic activity was determined; format: functional
In short: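 Uterine preparations from Wistar rats estrogenized 24–48 h beforehand were tested in vitro without magnesium ions. Synthetic oxytocin served as standard. Single or cumulative dose–response curves were built, and activity was obtained by comparing threshold doses of standard and analogue. Averages of 3–5 experiments, in IU/mg.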

Rattus norvegicus [8] = assay: Excreted total K+ in 0% water loaded rats after administration of the compound; format: functional, organism-based; in short: as §1
Rattus norvegicus [9] = assay: In vivo pressor response in rats; format: functional
In short: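 Vasopressor test in phenoxybenzamine-treated male Wistar rats against a synthetic arginine vasopressin standard. Activity came from comparing threshold doses of standard and analogue on dose–response curves. Averages of 3–5 experiments.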

Rattus norvegicus [10] = assay: Excreted total K+ in 4% water loaded rats after administration of the compound; format: functional, organism-based; in short: as §1
Rattus norvegicus [11] = assay: Volume of excreted urine in 5 hr after administration in 4% water loaded rats; format: functional; in short: as §2
Rattus norvegicus [12] = assay: In vivo uterotonic activity in rats; format: functional
In short: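 In vivo uterotonic test in Wistar rats estrogenized 24–48 h before the experiment, with compounds given intravenously. Synthetic oxytocin served as standard. Activity came from comparing threshold doses on dose–response curves. Averages of 3–5 experiments, in IU/mg.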

Rattus norvegicus [13] = assay: Volume of excreted urine in 5 h after administration in 0% water loaded rats; format: functional; in short: as §2

## CC[C@H](C)[C@@H]1NC(=O)[C@H](Cc2ccc(O)cc2)NC(=O)[C@@H](N)CSSC[C@@H](C(=O)N2CCC[C@H]2C(=O)N[C@@H](CC(C)C)C(=O)NCC(N)=O)NC(=O)[C@H](CC(N)=O)NC(=O)[C@H](CCC(N)=O)NC1=O [OXYTOCIN]
Rattus norvegicus [1]
  Na: 563 µmol
Rattus norvegicus [2]
  T1/2: 2.97 h
Rattus norvegicus [3]
  Antidiuretic activity: 100%
Rattus norvegicus [4]
  Antidiuretic activity: 5 IU mg-1
Rattus norvegicus [5]
  Na: 773 µmol
Rattus norvegicus [6]
  Volume of urine: 4.8 mL
Rattus norvegicus [7]
  Uterotonic activity: 450 IU mg-1
Rattus norvegicus [8]
  K: 202 µmol
Rattus norvegicus [9]
  Pressor response: 4.5 IU mg-1
Rattus norvegicus [10]
  K: 287 µmol
Rattus norvegicus [11]
  Volume of urine: 11.3 mL
Rattus norvegicus [12]
  Uterotonic activity: 450 IU mg-1

## CC[C@@H](C)[C@H]1NC(=O)CC2(CCCCC2)SSC[C@@H](C(=O)N2CCC[C@H]2C(=O)N[C@@H](CC(C)C)C(=O)NCC(N)=O)NC(=O)[C@H](CC(N)=O)NC(=O)[C@H](CCC(N)=O)NC(=O)[C@H]([C@@H](C)CC)NC(=O)[C@H](Cc2ccc(O)cc2)NC(=O)[C@@H](N)CSSC[C@@H](C(=O)N2CCC[C@H]2C(=O)N[C@@H](CCCN=C(N)N)C(=O)NCC(N)=O)NC(=O)[C@H](CC(N)=O)NC(=O)[C@H]([C@@H](C)CC)NC(=O)[C@H](Cc2ccccc2)NC1=O
Rattus norvegicus [1]
  Na: 358 µmol
Rattus norvegicus [13]
  Volume of urine: 6.3 mL
Rattus norvegicus [5]
  Na: 480 µmol
Rattus norvegicus [7]
  Uterotonic activity: 0.8 IU mg-1
Rattus norvegicus [9]
  Pressor response: 0 IU mg-1
Rattus norvegicus [11]
  Volume of urine: 13.1 mL
Rattus norvegicus [12]
  Uterotonic activity: 0.8 IU mg-1

## CC[C@H](C)[C@@H]1NC(=O)CC2(CCCCC2)SSC[C@H](N)C(=O)N[C@@H](Cc2ccc(O)cc2)C(=O)N[C@@H]([C@@H](C)CC)C(=O)N[C@@H](CCC(N)=O)C(=O)N[C@@H](CC(N)=O)C(=O)N[C@H](C(=O)N2CCC[C@@H]2C(=O)N[C@@H](CC(C)C)C(=O)NCC(N)=O)CSSC[C@@H](C(=O)N2CCC[C@H]2C(=O)N[C@@H](CCCN=C(N)N)C(=O)NCC(N)=O)NC(=O)[C@H](CC(N)=O)NC(=O)[C@H]([C@@H](C)CC)NC(=O)[C@H](Cc2ccccc2)NC1=O
Rattus norvegicus [2]
  T1/2: 0.7 h
Rattus norvegicus [8]
  K: 217 µmol
Rattus norvegicus [10]
  K: 162 µmol

## CC[C@@H](C)[C@H]1NC(=O)[C@H](Cc2ccc(O)cc2)NC(=O)[C@@H](N)CSSC[C@@H](C(=O)N2CCC[C@@H]2C(=O)N[C@@H](CC(C)C)C(=O)NCC(N)=O)NC(=O)[C@H](CC(N)=O)NC(=O)[C@@H](CCC(N)=O)NC(=O)[C@H]([C@@H](C)CC)NC(=O)[C@@H](Cc2ccc(O)cc2)NC(=O)[C@H](N)CSSC[C@H](C(=O)N2CCC[C@H]2C(=O)N[C@H](CC(C)C)C(=O)NCC(N)=O)NC(=O)[C@@H](CC(N)=O)NC(=O)[C@H](CCC(N)=O)NC1=O
Rattus norvegicus [2]
  T1/2: 3.47 h
Rattus norvegicus [10]
  K: 231 µmol

## CC[C@@H](C)[C@H]1NC(=O)CC2(CCCCC2)SSC[C@@H](C(=O)N2CCC[C@@H]2C(=O)N[C@@H](CC(C)C)C(=O)NCC(N)=O)NC(=O)[C@H](CC(N)=O)NC(=O)[C@H](CCC(N)=O)NC(=O)[C@H]([C@@H](C)CC)NC(=O)[C@H](Cc2ccc(O)cc2)NC(=O)[C@@H](N)CSSC[C@H](C(=O)N2CCC[C@@H]2C(=O)N[C@H](CCCN=C(N)N)C(=O)NCC(N)=O)NC(=O)[C@@H](CC(N)=O)NC(=O)[C@@H]([C@H](C)CC)NC(=O)[C@@H](Cc2ccccc2)NC1=O
Rattus norvegicus [2]
  T1/2: 0.817 h
Rattus norvegicus [8]
  K: 200 µmol
Rattus norvegicus [10]
  K: 123 µmol

## CC[C@@H](C)[C@H]1NC(=O)CC2(CCCCC2)SSC[C@H](N)C(=O)N[C@@H](Cc2ccc(O)cc2)C(=O)N[C@@H]([C@@H](C)CC)C(=O)N[C@@H](CCC(N)=O)C(=O)N[C@@H](CC(N)=O)C(=O)N[C@H](C(=O)N2CCC[C@H]2C(=O)N[C@@H](CC(C)C)C(=O)NCC(N)=O)CSSC[C@@H](C(=O)N2CCC[C@H]2C(=O)N[C@@H](CCCN=C(N)N)C(=O)NCC(N)=O)NC(=O)[C@H](CC(N)=O)NC(=O)[C@H]([C@@H](C)CC)NC(=O)[C@H](Cc2ccccc2)NC1=O
Rattus norvegicus [1]
  Na: 762 µmol
Rattus norvegicus [13]
  Volume of urine: 9.4 mL
Rattus norvegicus [5]
  Na: 375 µmol
Rattus norvegicus [7]
  Uterotonic activity: 0.22 IU mg-1
Rattus norvegicus [9]
  Pressor response: 0 IU mg-1
Rattus norvegicus [11]
  Volume of urine: 14.2 mL
Rattus norvegicus [12]
  Uterotonic activity: 1.1 IU mg-1

## CC[C@H](C)[C@@H]1NC(=O)[C@H](Cc2ccc(O)cc2)NC(=O)[C@@H](N)CSSC[C@@H](C(=O)N2CCC[C@H]2C(=O)N[C@@H](CC(C)C)C(=O)NCC(N)=O)NC(=O)[C@H](CC(N)=O)NC(=O)[C@H](CCC(N)=O)NC(=O)[C@H]([C@@H](C)CC)NC(=O)[C@H](Cc2ccc(O)cc2)NC(=O)[C@@H](N)CSSC[C@@H](C(=O)N2CCC[C@H]2C(=O)N[C@@H](CC(C)C)C(=O)NCC(N)=O)NC(=O)[C@H](CC(N)=O)NC(=O)[C@H](CCC(N)=O)NC1=O [OXYTOCIN DIMER]
Rattus norvegicus [3]
  Antidiuretic activity: ~10%
Rattus norvegicus [5]
  Na: 1150 µmol
Rattus norvegicus [7]
  Uterotonic activity: 1.37 IU mg-1
Rattus norvegicus [9]
  Pressor response: 0.5 IU mg-1
Rattus norvegicus [11]
  Volume of urine: 6.4 mL
Rattus norvegicus [12]
  Uterotonic activity: 13.8 IU mg-1
